Experimental data as given in ChEMBL document CHEMBL1124248, “Preparation and antischistosomal and antitumor activity of hycanthone and some of its congeners. Evidence for the mode of action of hycanthone” (1988).

What was measured:
Nucleic Acid [1] = test: In vitro binding of [3H]HNMC to calf thymus DNA; format: nucleic-acid assay; details: Bos taurus
Summary of the method: (§1)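 0.02 µCi of 3H-labelled drug was added to 50 µg calf thymus DNA in 20 µL of 0.1 M citrate-phosphate buffer, pH 7. Incubated 1.5 h at 37 °C in the dark, diluted to 0.1 mL saline and dialyzed against saline at 4 °C for up to 4 days. Duplicate 10 µL samples taken from inside the bags at intervals were counted directly, or after TCA precipitation.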

HeLa [2] = test: Incorporation of 2*10e-5 M [3H]uridine in HeLa cells in absence of HNMC measured as TCA precipitable radioactivity compared with non treated controls; format: functional, cell-based; details: Homo sapiens
Summary of the method: (§2)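 HeLa cells (10^6 per duplicate tube) were exposed to drug for 1 h, washed three times with medium, then held 2 h in drug-free medium. [3H]uridine was added for 1 h. Cells were precipitated with 10% TCA, and precipitates were filter-collected and counted. Values are % TCA-precipitable radioactivity versus untreated controls.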

Nucleic Acid [3] = test: In vitro binding of [3H]HNMC to calf thymus DNA after precipitation with alcohol and TCA was measured after 1 day; format: nucleic-acid assay; details: Bos taurus; summary of the method: as §1
[4] = (§3) Total radioactivity of [3H]HNMC was evaluated after 1 day; format: functional
Summary of the method: (§4)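 3H-labelled drug (0.02 µCi) was mixed with 50 µg calf thymus DNA in 0.1 M citrate-phosphate buffer, pH 7, and incubated in the dark for 1.5 h at 37 °C. The mix was diluted in saline and dialysed against saline at 4 °C. Duplicate samples drawn from inside the bags at intervals up to 4 days were counted directly.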

HeLa [5] = test: Incorporation of 2*10e-6 M [3H]uridine in HeLa cells in presence of HNMC measured as TCA precipitable radioactivity compared with non treated controls; format: functional, cell-based; details: Homo sapiens
Summary of the method: (§5)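 HeLa cells (10^6 per duplicate tube) were incubated 1 h with drug. [3H]uridine was then added and incubation continued 1 h with drug present. Cells were washed with cold saline and precipitated with 10% TCA. Precipitates were collected on glass filters, TCA-washed and counted. Values are % TCA-precipitable radioactivity versus untreated controls.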

HeLa [6] = test: Binding of 1x 10e-4 M [3H]HNMC to HeLa DNA; format: functional, Homo sapiens
Summary of the method: (§6)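 HeLa cells exposed 1 h to [3H]-labelled drug, washed three times with saline, then held 30 min at 37 °C in drug-free medium. After a 2 h digestion at 37 °C, crude DNA was ethanol-precipitated, purified on a CsCl density gradient, dialyzed and reprecipitated. DNA was quantified by A260. An aliquot was treated with DNase, and DNase-sensitive radioactivity was expressed as drug molecules per base pair.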

Schistosoma mansoni [7] = test: Incorporation of 1.2 M *10e6 [3H]uridine in hycanthone(HC) resistant Schistosoma mansoni; format: functional
Summary of the method: (§7)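 Adult HC-resistant S. mansoni were treated in vitro, and [3H]uridine incorporation by the worms was measured. Values are % of control. Concentrations are given in M × 10^6.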

HeLa [8] = test: Binding of 1x 10e-5 M [3H]HNMC to HeLa DNA; format: functional, Homo sapiens; summary of the method: as §6
Nucleic Acid [9] = test: In vitro binding of [3H]HNMC to calf thymus DNA was measured after 2 hours; format: nucleic-acid assay; details: Bos taurus; summary of the method: as §1
Nucleic Acid [10] = test: In vitro binding of [3H]HNMC to calf thymus DNA was measured after 1 day; format: nucleic-acid assay; details: Bos taurus; summary of the method: as §1
Schistosoma mansoni [11] = test: Incorporation of 6M *10e6 [3H]uridine in hycanthone(HC) resistant Schistosoma mansoni; format: functional; summary of the method: as §7
Nucleic Acid [12] = test: In vitro binding of [3H]HNMC to calf thymus DNA after precipitation with alcohol and TCA was measured after 2 day; format: nucleic-acid assay; details: Bos taurus; summary of the method: as §1
Schistosoma mansoni [13] = test: Day 50% survival of worms in culture of HC sensitive Schistosoma mansoni; format: functional
Mus musculus [14] = test: In vivo antitumor activity against p-388 lymphocytic leukemia in mice at 12.5 mg/kg; Toxic; format: functional, organism-based; parameters: dose 12.5 mg/kg
Summary of the method: (§8)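 Murine P388 lymphocytic leukemia model tested by the National Cancer Institute. Compound given once daily for 9 days; activity expressed as T/C.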

HeLa [15] = test: Binding of 5x 10e-4 M [3H]HNMC to HeLa DNA; format: functional, Homo sapiens; summary of the method: as §6
HeLa [16] = test: Incorporation of 10e-5 M [3H]uridine in HeLa cells in absence of HNMC measured as TCA precipitable radioactivity compared with non treated controls; format: functional, cell-based; details: Homo sapiens; summary of the method: as §2
Nucleic Acid [17] = test: In vitro binding of [3H]HNMC to calf thymus DNA was measured after 3 days; format: nucleic-acid assay; details: Bos taurus; summary of the method: as §1
HeLa [18] = test: Incorporation of 10e-5 M [3H]uridine in HeLa cells in presence of HNMC measured as TCA precipitable radioactivity compared with non treated controls; format: functional, cell-based; details: Homo sapiens; summary of the method: as §5
[19] = as §3; format: functional; summary of the method: as §4; remark: listed apart in the source
[20] = (§9) Total radioactivity of [3H]HNMC was evaluated after 3 days; format: functional; summary of the method: as §4
Schistosoma mansoni [21] = test: Incorporation of 6M *10e6 [3H]-uridine in hycanthone(HC) sensitive Schistosoma mansoni; format: functional
Nucleic Acid [22] = test: In vitro binding of [3H]HNMC to calf thymus DNA after precipitation with alcohol and TCA was measured; format: nucleic-acid assay; details: Bos taurus; summary of the method: as §1
Nucleic Acid [23] = test: In vitro binding of [3H]HNMC to calf thymus DNA after precipitation with alcohol and TCA was measured after 3 days; format: nucleic-acid assay; details: Bos taurus; summary of the method: as §1
Schistosoma mansoni [24] = test: Day 50% survival of worms in culture of HC resistant Schistosoma mansoni; format: functional
Summary of the method: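 Adult HC-resistant S. mansoni were exposed in vitro and kept in culture. The value is the day by which 50% of worms were dead. Cultures were ended at different times in different experiments. Concentrations are given in M × 10^6.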

[25] = Total radioactivity of [3H]HNMC was evaluated after 2 hours; format: functional; summary of the method: as §4
Mus musculus [26] = test: In vivo antitumor activity against p-388 lymphocytic leukemia in mice at 6.25 mg/kg; format: functional; summary of the method: as §8
Nucleic Acid [27] = test: In vitro binding of [3H]HNMC to calf thymus DNA after precipitation with alcohol and TCA was measured after 4 day; format: nucleic-acid assay; details: Bos taurus; summary of the method: as §1
HeLa [28] = test: Incorporation of 2*10e-6 M [3H]uridine in HeLa cells in absence of HNMC measured as TCA precipitable radioactivity compared with non treated controls; format: functional, cell-based; details: Homo sapiens; summary of the method: as §2
[29] = Total radioactivity of [3H]HNMC was evaluated after 2 hr; format: functional; summary of the method: as §4
Schistosoma mansoni [30] = test: Incorporation of 1.2 M*10e6 [3H]uridine in hycanthone(HC) sensitive Schistosoma mansoni; format: functional
Nucleic Acid [31] = test: In vitro binding of [3H]HNMC to calf thymus DNA after precipitation with alcohol and TCA was measured after 2 hours; format: nucleic-acid assay; details: Bos taurus; summary of the method: as §1
Nucleic Acid [32] = test: In vitro binding of [3H]HNMC to calf thymus DNA was measured after 4 day; format: nucleic-acid assay; details: Bos taurus; summary of the method: as §1
[33] = as §9; format: functional; summary of the method: as §4; remark: listed apart in the source
Mus musculus [34] = test: In vivo antitumor activity against p-388 lymphocytic leukemia in mice at 3.13 mg/kg; format: functional; summary of the method: as §8
Nucleic Acid [35] = test: In vitro binding of [3H]HNMC to calf thymus DNA was measured after 2 days; format: nucleic-acid assay; details: Bos taurus; summary of the method: as §1
HeLa [36] = test: Incorporation of 2*10e-5 M [3H]uridine in HeLa cells in presence of HNMC measured as TCA precipitable radioactivity compared with non treated controls; format: functional, cell-based; details: Homo sapiens; summary of the method: as §5

Structure (SMILES): CCN(CC)CCNc1ccc(COC(=O)NC)c2sc3ccccc3c(=O)c12
- Radioactivity (Nucleic Acid [1]): 134000 c.p.m.
- Radioactivity (HeLa [2]): 2%
- Radioactivity (Nucleic Acid [3]): 9500 c.p.m.
- Radioactivity [4]: 150 c.p.m.
- Radioactivity (HeLa [5]): 57%
- Drug mol/base pair (HeLa [6]): 0.00105
- Control (Schistosoma mansoni [7]): 39%
- Drug mol/base pair (HeLa [8]): 8.4e-05
- Radioactivity (Nucleic Acid [9]): 52000 c.p.m.
- Radioactivity (Nucleic Acid [10]): 15000 c.p.m.
- Control (Schistosoma mansoni [11]): 11%
- Radioactivity (Nucleic Acid [12]): 8000 c.p.m.
- Effect (Schistosoma mansoni [13]): 9 days
- T/C (Mus musculus [14]): Toxic
- Drug mol/base pair (HeLa [15]): 0.000203
- Radioactivity (HeLa [16]): 4%
- Radioactivity (Nucleic Acid [17]): 16000 c.p.m.
- Radioactivity (HeLa [18]): 11%
- Radioactivity [19]: 1750 c.p.m.
- Radioactivity [20]: 100 c.p.m.
- Control (Schistosoma mansoni [21]): 3%
- Radioactivity (Nucleic Acid [22]): 11500 c.p.m.
- Radioactivity (Nucleic Acid [23]): 6900 c.p.m.
- Effect (Schistosoma mansoni [24]): 8 days
- Radioactivity [25]: 27500 c.p.m.
- T/C (Mus musculus [26]): 166%
- Radioactivity (Nucleic Acid [27]): 5100 c.p.m.
- Radioactivity (HeLa [28]): 24%
- Radioactivity [29]: 27500 c.p.m.
- Control (Schistosoma mansoni [30]): 21%
- Radioactivity (Nucleic Acid [31]): 12300 c.p.m.
- Radioactivity (Nucleic Acid [32]): 15000 c.p.m.
- Radioactivity [33]: 1350 c.p.m.
- T/C (Mus musculus [34]): 132%
- Radioactivity (Nucleic Acid [35]): 14800 c.p.m.
- Radioactivity (HeLa [36]): 6%
